ChEMBL document CHEMBL3352330, “Discovery of azetidine based ene-amides as potent bacterial enoyl ACP reductase (FabI) inhibitors” (Eur J Med Chem, 2014)
≈ marks a conversion by molar mass, not a printed value.

Key:
[1] = biological target: T1, Enoyl-[acyl-carrier-protein] reductase [NADPH] FabI (Staphylococcus aureus) (UniProt Q6GI75); assay: Inhibition of Staphylococcus aureus FabI-mediated reduction of enoyl-ACP preincubated at 1 uM for 30 mins measured after 2 hrs by spectrophotometry
T1 sequence (whole entry): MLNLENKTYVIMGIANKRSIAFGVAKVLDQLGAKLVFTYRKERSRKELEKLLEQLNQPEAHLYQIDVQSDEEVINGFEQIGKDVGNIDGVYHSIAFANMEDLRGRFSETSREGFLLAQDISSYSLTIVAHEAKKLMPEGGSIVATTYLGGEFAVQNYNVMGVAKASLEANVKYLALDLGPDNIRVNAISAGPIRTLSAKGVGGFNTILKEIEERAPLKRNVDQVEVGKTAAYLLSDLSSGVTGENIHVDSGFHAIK
Summary of the method: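 Spectrophotometric FabI assay in 100 mM sodium ADA buffer, pH 6.5. Enzyme (2400 ng/assay) preincubated 30 min with NADH and compound. Reaction started with crotonoyl CoA. After 2 h at room temperature, NADH oxidation read as the fall in absorbance at 340 nm.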

[2] = biological target: T2, Enoyl-[acyl-carrier-protein] reductase [NADPH] FabI (Staphylococcus aureus, UniProt Q6GI75); assay: Inhibition of Staphylococcus aureus FabI-mediated reduction of enoyl-ACP preincubated for 30 mins measured after 2 hrs by spectrophotometry
T2 sequence (Q6GI75 whole entry): T1 sequence (whole entry)

[3] = test system: Staphylococcus aureus; assay: Antibacterial activity against methicillin-sensitive Staphylococcus aureus ATCC 29213 after 16 to 20 hrs by broth microdilution method; assay type: functional
Summary of the method: (§1)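 Broth microdilution in MHB, serial two-fold compound dilutions; final inoculum 5 × 10⁵ CFU/mL; broth, compound and organism controls in duplicate; S. aureus ATCC 29213 as quality control strain; incubation 35 °C, 16–20 h, ambient air; growth read by unaided eye with viewing device, end point set against no-antibiotic control wells.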

[4] = test system: Staphylococcus aureus; assay: Antibacterial activity against methicillin-resistant Staphylococcus aureus ATCC 33591 after 16 to 20 hrs by broth microdilution method; assay type: functional; summary of the method: as §1
[5] = test system: Staphylococcus epidermidis; assay: Antibacterial activity against methicillin-resistant Staphylococcus epidermidis AUCC 704 after 16 to 20 hrs by broth microdilution method; assay type: functional; summary of the method: as §1
[6] = Metabolic stability in mouse liver mirosomes assessed as compound remaining at 1 uM after 15 mins by LC-MS/MS analysis; assay type: ADME, tissue-based; conditions: liver microsomes, read-out: Stability
Summary of the method: (§2)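 Compound tested at 1 µM in mouse liver microsomes (0.3 mg/mL protein) with 1 mM NADPH in KH₂PO₄ buffer, pH 7.4, at 37 °C. Reactions stopped at 0, 15 and 60 min with acetonitrile containing carbamazepine internal standard. Samples centrifuged and the supernatant analysed by LC-MS/MS.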

[7] = Metabolic stability in mouse liver mirosomes assessed as compound remaining at 1 uM after 60 mins by LC-MS/MS analysis; assay type: ADME, tissue-based; conditions: liver microsomes, read-out: Stability; summary of the method: as §2
[8] = Tmax in Swiss albino CD-1 mouse at 10 mg/kg, po administered as single dose; assay type: ADME, organism-based; set-up: dose 10 mg/kg, route oral; conditions: in vivo
Summary of the method: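 Oral gavage, 10 mg/kg single dose, given as a suspension in 0.25% Tween 80 with 0.225% sodium carboxymethyl cellulose. Blood drawn from the retro-orbital plexus into EDTA at set times (sparse sampling, n = 3 per time point). Plasma stored at −20 °C and assayed by LC-MS/MS. Parameters from non-compartmental analysis.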

[9] = AUC in Swiss albino CD-1 mouse at 10 mg/kg, po administered as single dose; assay type: ADME, organism-based; set-up: dose 10 mg/kg, route oral; conditions: plasma
Summary of the method: (§3)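 Blood drawn from the retro-orbital plexus into EDTA at set times (sparse sampling, n = 3 per time point). Plasma stored at −20 °C and assayed by LC-MS/MS. Parameters from non-compartmental analysis.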

[10] = Cmax in Swiss albino CD-1 mouse at 10 mg/kg, po administered as single dose; assay type: ADME, organism-based; set-up: dose 10 mg/kg, route oral; conditions: in vivo; summary of the method: as §3
[11] = Half life in Swiss albino CD-1 mouse at 10 mg/kg, po administered as single dose; assay type: ADME, organism-based; set-up: dose 10 mg/kg, route oral; conditions: in vivo; summary of the method: as §3

SMILES	inhibition [1] [%]	IC50 [2] [nM]	MIC [3] [µg/mL]	MIC [4] [µg/mL]	MIC [5] [µg/mL]	remaining at 0.25 h, 1 µM [6] [%]	remaining at 1 h, 1 µM [7] [%]	Tmax [8] [h]	AUC [9] [ng·h/mL]	Cmax [10] [ng/mL]	half-life [11] [h]
O=C1CCc2cc(/C=C/C(=O)N3CC(COc4ccc5ccccc5c4)C3)cnc2N1	68	1410	4 (≈ 9.67 µM)	4 (≈ 9.67 µM)	> 32	–	–	–	–	–	–
Cc1c(C2CN(C(=O)/C=C/c3cnc4c(c3)CN(CCN3CCOCC3)CC(=O)N4)C2)oc2ccccc12	100	289	1 (≈ 1.94 µM)	1 (≈ 1.94 µM)	2 (≈ 3.88 µM)	–	–	–	–	–	–
O=C1CCc2cc(/C=C/C(=O)N3CC(COc4ccccc4F)C3)cnc2N1	99	378	1 (≈ 2.62 µM)	1 (≈ 2.62 µM)	2 (≈ 5.24 µM)	–	–	–	–	–	–
Cc1cccc(OCC2CN(C(=O)/C=C/c3cnc4c(c3)CCC(=O)N4)C2)c1	47	–	2 (≈ 5.3 µM)	2 (≈ 5.3 µM)	2 (≈ 5.3 µM)	–	–	–	–	–	–
Cc1c(C2CN(C(=O)/C=C/c3cnc4c(c3)CN(C)CC(=O)N4)C2)oc2ccccc12	99	112	0.25 (≈ 0.6 µM)	0.25 (≈ 0.6 µM)	0.5 (≈ 1.2 µM)	25.6	6.6	–	–	–	–
Cc1c(C2CN(C(=O)/C=C/c3cnc4c(c3)CCC(=O)N4)C2)oc2ccc(Cl)cc12	82	204	0.25 (≈ 0.593 µM)	0.25 (≈ 0.593 µM)	0.5 (≈ 1.19 µM)	–	–	1	–	–	–
O=C1CCc2cc(/C=C/C(=O)N3CC(Oc4nc5ccccc5s4)C3)cnc2N1	16	–	> 32	> 32	> 32	–	–	–	–	–	–
Cc1c(C2CN(C(=O)/C=C/c3cnc4c(c3)CNCC(=O)N4)C2)oc2ccccc12	83	384	0.25 (≈ 0.621 µM)	0.25 (≈ 0.621 µM)	1 (≈ 2.48 µM)	96.2	76.4	0.5	9000	2250	8.5
Cc1ccc(OCC2CN(C(=O)/C=C/c3cnc4c(c3)CCC(=O)N4)C2)cc1	67	921	1 (≈ 2.65 µM)	1 (≈ 2.65 µM)	2 (≈ 5.3 µM)	–	–	–	–	–	–
CC(=O)Nc1ccc(/C=C/C(=O)N2CC(c3oc4ccccc4c3C)C2)cn1	97	161	1 (≈ 2.66 µM)	1 (≈ 2.66 µM)	8 (≈ 21.3 µM)	–	–	–	–	–	–
O=C1CCc2cc(/C=C/C(=O)N3CC(Cc4nc5ccccc5s4)C3)cnc2N1	41	–	2 (≈ 4.94 µM)	4 (≈ 9.89 µM)	2 (≈ 4.94 µM)	–	–	–	–	–	–
O=C1CCc2cc(/C=C/C(=O)N3CC(COc4ccccc4)C3)cnc2N1	81	265	0.25 (≈ 0.688 µM)	0.25 (≈ 0.688 µM)	1 (≈ 2.75 µM)	–	–	–	–	–	–
O=C1CCc2cc(/C=C/C(=O)N3CC(c4ccccn4)C3)cnc2N1	87	242	4 (≈ 12 µM)	8 (≈ 23.9 µM)	16 (≈ 47.8 µM)	–	–	–	–	–	–
O=C1CCc2cc(/C=C/C(=O)N3CC(Oc4ccccc4)C3)cnc2N1	35	–	4 (≈ 11.4 µM)	4 (≈ 11.4 µM)	16 (≈ 45.8 µM)	–	–	–	–	–	–
COc1ccc2oc(C3CN(C(=O)/C=C/c4cnc5c(c4)CCC(=O)N5)C3)c(C)c2c1	–	–	0.5 (≈ 1.2 µM)	1 (≈ 2.4 µM)	2 (≈ 4.79 µM)	–	–	–	–	–	–
Cc1c(C2CN(C(=O)/C=C/c3ccc(NC(=O)Cn4ccnn4)nc3)C2)oc2ccccc12	66	843	> 32	> 32	> 32	–	–	–	–	–	–
O=C1CCc2cc(/C=C/C(=O)N3CC(c4nc5ccccc5s4)C3)cnc2N1	83	373	0.25 (≈ 0.64 µM)	0.25 (≈ 0.64 µM)	1 (≈ 2.56 µM)	–	–	2	–	–	–
Cc1c(CN(C)C(=O)/C=C/c2cnc3c(c2)CCC(=O)N3)oc2ccccc12 [AFN-1252]	100	29	0.008 (≈ 0.0213 µM)	0.008 (≈ 0.0213 µM)	0.008 (≈ 0.0213 µM)	55.4	17.5	1	2200	440	1.84
O=C1CCc2cc(/C=C/C(=O)N3CC(OCc4ccccc4)C3)cnc2N1	69	376	1 (≈ 2.75 µM)	2 (≈ 5.5 µM)	2 (≈ 5.5 µM)	–	–	–	–	–	–
O=C1CCc2cc(/C=C/C(=O)N3CCC3)cnc2N1	15	–	> 32	> 32	> 32	–	–	–	–	–	–
Cc1c(C2CN(C(=O)/C=C/c3cnc4c(c3)CN(CCN3CCOCC3)C(=O)N4)C2)oc2ccccc12	105	58	1 (≈ 1.99 µM)	1 (≈ 1.99 µM)	2 (≈ 3.99 µM)	–	–	–	–	–	–
O=C1CCc2cc(/C=C/C(=O)N3CC(c4ccccc4)C3)cnc2N1	80	488	1 (≈ 3 µM)	2 (≈ 6 µM)	2 (≈ 6 µM)	–	–	–	–	–	–
O=C1CCc2cc(/C=C/C(=O)N3CC(COc4ccc(F)cc4)C3)cnc2N1	92	316	0.25 (≈ 0.655 µM)	0.5 (≈ 1.31 µM)	1 (≈ 2.62 µM)	–	–	2	–	–	–
Cc1c(C2CN(C(=O)/C=C/c3cnc4c(c3)CCC(=O)N4)C2)sc2ccccc12	89	709	0.125 (≈ 0.31 µM)	0.25 (≈ 0.62 µM)	2 (≈ 4.96 µM)	–	–	4	–	–	–
Cc1c(C2CN(C(=O)/C=C/c3cnc4c(c3)NCCC(=O)N4)C2)oc2ccccc12	92	316	0.25 (≈ 0.621 µM)	0.5 (≈ 1.24 µM)	1 (≈ 2.48 µM)	–	–	–	–	–	–
Cc1cc(C2CN(C(=O)/C=C/c3cnc4c(c3)CCC(=O)N4)C2)nc2ccccc12	84	242	32 (≈ 80.3 µM)	> 32	> 32	–	–	–	–	–	–
Cc1ccccc1OCC1CN(C(=O)/C=C/c2cnc3c(c2)CCC(=O)N3)C1	80	177	0.25 (≈ 0.662 µM)	0.5 (≈ 1.32 µM)	1 (≈ 2.65 µM)	–	–	2	–	–	–
O=C1CCc2cc(/C=C/C(=O)N3CC(COc4cccc(F)c4)C3)cnc2N1	89	438	1 (≈ 2.62 µM)	2 (≈ 5.24 µM)	2 (≈ 5.24 µM)	–	–	–	–	–	–
